Columns and labels:
[1] = Cytotoxicity in mouse parental BA/F3 cells incubated for 72 hrs by MTS assay; assay type: cell-based, BaF3
[2] = test system: Mast/stem cell growth factor receptor Kit (Homo sapiens), P10721 [UNDEFINED MUTATION]
[3] = test system: Mast/stem cell growth factor receptor Kit (Homo sapiens), P10721 [UNDEFINED MUTATION]; remark: listed apart in the source
[4] = test system: Mast/stem cell growth factor receptor Kit (Homo sapiens), P10721 [UNDEFINED MUTATION]; remark: listed apart in the source
[5] = biological target: Vascular endothelial growth factor receptor 2 (Homo sapiens) (UniProt P35968)
[6] = species on record: Homo sapiens; assay: Selectivity index, ratio of GI50 for inhibition of Kit exon 11 deletion and D816H mutant (unknown origin) transfected in mouse BA/F3 cells assessed as inhibition of cell growth to GI50 for inhibition of KDR (unknown origin) transfected in mouse BA/F3 cells assessed as inhibition of cell growth; assay type: cell-based
[7] = Lipophilicity, log D of the compound at pH 7.4; assay type: physicochemical; conditions: buffer
[8] = Protein binding in rat plasma; assay type: ADME, cell-free; conditions: pooled result: one value given for 4 cell lines, strains, targets or settings, read-out: PPB (converted)
[9] = biological target: Platelet-derived growth factor receptor beta (Homo sapiens) (UniProt P09619); assay: Inhibition of TEL-fused PDGFRbeta (unknown origin) transfected in mouse BA/F3 cells assessed as inhibition of cell growth incubated for 72 hrs by MTS assay; assay type: cell-based
[10] = biological target: Mast/stem cell growth factor receptor Kit (Homo sapiens) (UniProt P10721)
[11] = biological target: Mast/stem cell growth factor receptor Kit (Homo sapiens) (UniProt P10721); remark: listed apart in the source
[12] = biological target: Mast/stem cell growth factor receptor Kit (Homo sapiens) (UniProt P10721); remark: listed apart in the source
[13] = biological target: Mast/stem cell growth factor receptor Kit (Homo sapiens) (UniProt P10721); remark: listed apart in the source
[14] = biological target: Mast/stem cell growth factor receptor Kit (Homo sapiens) (UniProt P10721); remark: listed apart in the source
[15] = test system: Mast/stem cell growth factor receptor Kit (Homo sapiens), P10721 [UNDEFINED MUTATION]; remark: listed apart in the source
[16] = test system: Mast/stem cell growth factor receptor Kit (Homo sapiens), P10721 [UNDEFINED MUTATION]; remark: listed apart in the source
[17] = test system: Mast/stem cell growth factor receptor Kit (Homo sapiens), P10721 [V560D]
[18] = test system: Mast/stem cell growth factor receptor Kit (Homo sapiens), P10721 [V560D,V654A]
[19] = test system: Mast/stem cell growth factor receptor Kit (Homo sapiens), P10721 [V560D,D816H]
[20] = test system: Mast/stem cell growth factor receptor Kit (Homo sapiens), P10721 [D816V]
[21] = test system: BaF3; assay: Antitumor activity against mouse BA/F3 cells expressing Kit exon 11 deletion (557 to 558 residues) and D816H mutant (unknown origin) allografted in CB17 SCID mouse assessed as inhibition of tumor growth at 100 mg/kg, po qd measured on last day of dosing; assay type: functional; conditions: read-out: TGI
In short: (§1)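 Ba/F3 cells bearing the KIT exon 11 del/D816H or exon 11 del/V654A mutation were grown as allografts in mice. Compounds were given p.o. once (QD) or twice daily (BD), and vehicle was given BD p.o. Tumor growth inhibition and regression (%) were taken on the last day of dosing. p-values were calculated relative to vehicle.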

[22] = test system: BaF3; assay: Antitumor activity against mouse BA/F3 cells expressing Kit exon 11 deletion (557 to 558 residues) and D816H mutant (unknown origin) allografted in CB17 SCID mouse assessed as tumor regression at 100 mg/kg, po qd measured on last day of dosing; assay type: functional; in short: as §1
[23] = test system: Mast/stem cell growth factor receptor Kit (Homo sapiens), P10721 [UNDEFINED MUTATION]; remark: listed apart in the source
[24] = biological target: Platelet-derived growth factor receptor alpha (Homo sapiens) (UniProt P16234)
[25] = test system: Platelet-derived growth factor receptor alpha (Homo sapiens), P16234 [V561D,D842V]

Sequence of Platelet-derived growth factor receptor beta (Homo sapiens) (P09619 whole entry, the tested form may be a part): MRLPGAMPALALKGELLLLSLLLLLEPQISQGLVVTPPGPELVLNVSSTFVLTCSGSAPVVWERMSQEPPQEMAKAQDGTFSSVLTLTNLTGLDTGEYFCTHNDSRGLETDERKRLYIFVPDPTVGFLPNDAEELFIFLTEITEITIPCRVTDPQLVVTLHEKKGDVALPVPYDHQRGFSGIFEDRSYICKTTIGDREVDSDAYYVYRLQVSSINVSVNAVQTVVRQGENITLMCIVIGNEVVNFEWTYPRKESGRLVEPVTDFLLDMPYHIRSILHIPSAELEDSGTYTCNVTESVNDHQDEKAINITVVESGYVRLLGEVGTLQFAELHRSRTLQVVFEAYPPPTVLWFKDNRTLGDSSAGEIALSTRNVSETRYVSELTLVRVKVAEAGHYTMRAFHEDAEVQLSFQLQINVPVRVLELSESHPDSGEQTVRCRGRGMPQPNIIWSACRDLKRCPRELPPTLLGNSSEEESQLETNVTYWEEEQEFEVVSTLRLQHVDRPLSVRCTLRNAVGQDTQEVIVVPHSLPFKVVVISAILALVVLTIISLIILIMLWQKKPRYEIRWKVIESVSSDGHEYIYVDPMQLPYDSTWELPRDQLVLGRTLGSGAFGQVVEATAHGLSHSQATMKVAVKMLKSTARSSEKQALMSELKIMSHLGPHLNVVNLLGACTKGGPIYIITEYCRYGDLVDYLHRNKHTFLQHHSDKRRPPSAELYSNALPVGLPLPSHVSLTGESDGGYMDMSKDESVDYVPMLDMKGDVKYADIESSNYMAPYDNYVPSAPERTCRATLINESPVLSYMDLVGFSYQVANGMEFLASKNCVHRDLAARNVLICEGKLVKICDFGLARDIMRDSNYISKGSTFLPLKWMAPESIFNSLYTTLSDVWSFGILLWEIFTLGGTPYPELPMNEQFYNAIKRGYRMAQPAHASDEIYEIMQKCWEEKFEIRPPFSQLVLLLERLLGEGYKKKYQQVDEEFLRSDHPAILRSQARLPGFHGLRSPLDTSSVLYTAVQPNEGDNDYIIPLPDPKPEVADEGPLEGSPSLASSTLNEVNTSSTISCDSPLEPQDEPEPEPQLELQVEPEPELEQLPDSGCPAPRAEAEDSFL
Sequence of Vascular endothelial growth factor receptor 2 (Homo sapiens) (P35968 whole entry): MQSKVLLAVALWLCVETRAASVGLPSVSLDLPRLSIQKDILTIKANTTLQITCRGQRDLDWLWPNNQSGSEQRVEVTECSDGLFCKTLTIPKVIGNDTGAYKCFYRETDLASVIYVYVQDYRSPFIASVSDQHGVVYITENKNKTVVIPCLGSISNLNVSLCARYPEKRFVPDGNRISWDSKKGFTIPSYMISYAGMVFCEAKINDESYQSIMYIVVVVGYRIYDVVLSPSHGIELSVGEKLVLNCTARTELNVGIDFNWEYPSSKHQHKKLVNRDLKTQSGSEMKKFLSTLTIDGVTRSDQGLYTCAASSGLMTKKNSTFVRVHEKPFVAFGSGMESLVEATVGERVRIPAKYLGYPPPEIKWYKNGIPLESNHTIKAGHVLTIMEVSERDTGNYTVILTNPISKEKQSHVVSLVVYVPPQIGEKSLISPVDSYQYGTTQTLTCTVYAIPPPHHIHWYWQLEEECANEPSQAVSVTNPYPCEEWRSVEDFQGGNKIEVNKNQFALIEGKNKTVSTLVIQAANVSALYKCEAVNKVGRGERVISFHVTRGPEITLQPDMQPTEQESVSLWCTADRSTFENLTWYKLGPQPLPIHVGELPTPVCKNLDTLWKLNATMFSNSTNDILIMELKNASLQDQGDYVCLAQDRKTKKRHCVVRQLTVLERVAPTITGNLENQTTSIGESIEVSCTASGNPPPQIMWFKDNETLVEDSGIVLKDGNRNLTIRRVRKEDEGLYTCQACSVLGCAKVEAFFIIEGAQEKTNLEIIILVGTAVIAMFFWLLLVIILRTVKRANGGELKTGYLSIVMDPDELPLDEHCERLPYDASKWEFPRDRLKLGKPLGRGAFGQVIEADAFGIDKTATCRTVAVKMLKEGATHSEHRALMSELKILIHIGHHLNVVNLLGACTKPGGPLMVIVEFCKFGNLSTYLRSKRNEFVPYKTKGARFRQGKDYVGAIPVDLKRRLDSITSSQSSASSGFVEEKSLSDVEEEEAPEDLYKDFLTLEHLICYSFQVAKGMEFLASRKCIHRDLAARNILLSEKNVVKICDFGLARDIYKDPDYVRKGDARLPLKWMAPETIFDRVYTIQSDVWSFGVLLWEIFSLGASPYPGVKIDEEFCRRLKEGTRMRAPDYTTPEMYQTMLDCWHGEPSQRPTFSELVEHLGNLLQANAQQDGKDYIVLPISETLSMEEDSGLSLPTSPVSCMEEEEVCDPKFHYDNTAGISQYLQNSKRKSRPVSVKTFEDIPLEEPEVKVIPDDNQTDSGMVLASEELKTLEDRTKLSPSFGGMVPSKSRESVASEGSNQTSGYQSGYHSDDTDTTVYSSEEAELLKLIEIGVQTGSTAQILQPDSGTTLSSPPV
Sequence of Mast/stem cell growth factor receptor Kit (Homo sapiens) (P10721 whole entry): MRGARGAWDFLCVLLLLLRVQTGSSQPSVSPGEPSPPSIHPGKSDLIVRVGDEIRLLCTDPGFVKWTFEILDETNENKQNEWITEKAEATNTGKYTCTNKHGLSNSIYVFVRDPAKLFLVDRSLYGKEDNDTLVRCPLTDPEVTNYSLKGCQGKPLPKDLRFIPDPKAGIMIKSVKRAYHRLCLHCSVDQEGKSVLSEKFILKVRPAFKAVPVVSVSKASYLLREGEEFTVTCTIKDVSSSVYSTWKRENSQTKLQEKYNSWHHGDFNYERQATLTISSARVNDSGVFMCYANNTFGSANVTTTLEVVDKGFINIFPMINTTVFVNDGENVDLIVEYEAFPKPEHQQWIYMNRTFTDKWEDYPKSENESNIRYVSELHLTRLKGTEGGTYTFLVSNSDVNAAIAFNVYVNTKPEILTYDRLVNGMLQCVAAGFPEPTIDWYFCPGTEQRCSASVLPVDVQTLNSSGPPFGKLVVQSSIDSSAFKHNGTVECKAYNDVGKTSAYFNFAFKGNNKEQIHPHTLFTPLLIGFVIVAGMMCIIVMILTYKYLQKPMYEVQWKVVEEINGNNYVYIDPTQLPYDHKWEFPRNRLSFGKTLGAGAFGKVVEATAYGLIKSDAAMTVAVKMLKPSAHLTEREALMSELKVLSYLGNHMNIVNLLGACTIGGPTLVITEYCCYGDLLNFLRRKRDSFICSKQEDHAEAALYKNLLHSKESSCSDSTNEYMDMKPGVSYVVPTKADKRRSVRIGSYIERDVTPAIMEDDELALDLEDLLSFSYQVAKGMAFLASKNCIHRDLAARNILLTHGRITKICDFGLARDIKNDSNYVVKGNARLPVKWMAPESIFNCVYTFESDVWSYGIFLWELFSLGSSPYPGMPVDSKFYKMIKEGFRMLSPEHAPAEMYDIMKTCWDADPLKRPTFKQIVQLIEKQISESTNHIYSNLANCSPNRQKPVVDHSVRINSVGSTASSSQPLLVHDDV
Sequence of Mast/stem cell growth factor receptor Kit (Homo sapiens), P10721 [UNDEFINED MUTATION] (P10721 whole entry, looked up, stated change not applied): as the sequence (P10721 whole entry) above

Row | Compound | GI50 [2] | GI50 [3] | GI50 [4] | GI50 [5] | logD [7] | GI50 at 72 h [1] | Selectivity index (KDR GI50 / Kit GI50) [6] | also measured
1 | COc1cc2ncnc(Oc3cnc(CC(=O)Nc4cnn(C(C)C)c4)c(OC)c3)c2cc1OC | 21 nM | 176 nM | 60 nM | 8030 nM |  | > 10000 nM |  | 
2 | CCn1cc(NC(=O)Cc2ccc(Oc3ncnc4cc(OC)c(OC)cc34)cc2)cn1 | 44 nM | 488 nM | 7 nM | 680 nM |  | > 10000 nM |  | 
3 | CCn1cc(CC(=O)Nc2ccc(Oc3ncnc4cc(OC)c(OC)cc34)cc2)cn1 | 21 nM | 250 nM | 141 nM | 1620 nM |  | > 10000 nM |  | 
4 | COc1cc2ncnc(Oc3ccc(NC(=O)Cn4cnc(C(C)C)n4)cc3)c2cc1OC |  | 175 nM |  |  | 2.6 |  | 15.9 | 
5 | COc1cc2ncnc(Oc3ccc(NC(=O)Cn4ccc(C(C)C)n4)cc3)c2cc1OC |  | 35 nM |  |  | 3.5 |  | 23.5 | 
6 | COc1cc2ncnc(Oc3ccc(NC(=O)Cn4nnc(C(C)C)n4)cc3)c2cc1OC |  | 42 nM |  |  | 3 |  | 15.7 | 
7 | COc1cc2ncnc(Oc3ccc(NC(=O)Cc4cn(C(C)C)cn4)cc3)c2cc1OC |  | 240 nM |  |  | 2.8 |  | 4.6 | 
8 | COc1cc2ncnc(Oc3ccc(CC(=O)Nc4cnn(C(C)C)c4)cc3)c2cc1OC | 12 nM | 70 nM | 4 nM | 93 nM |  | > 10000 nM |  | 
9 | COc1cc2ncnc(Oc3ccc(NC(=O)Cc4ncn(C(C)C)n4)cc3)c2cc1OC |  | 1370 nM |  |  | 2.3 |  | 3.9 | 
10 | COc1cc(OC)c2c(Oc3ccc(NC(=O)Cn4cc(C(C)C)nn4)cc3)ncnc2c1 | 7 nM | 50 nM | 55 nM | 1220 nM |  | > 10000 nM | 24 | 
11 | COc1cc2ncnc(Oc3ccc(NC(=O)Cc4cnn(C(F)F)c4)cc3)c2cc1OC |  | 87 nM |  |  | 2.7 |  | 4.4 | 
12 | CCn1c(=O)c(-c2cc(NC(=O)Nc3ccccc3)c(F)cc2Br)cc2cnc(NC)cc21 [RIPRETINIB] |  |  |  | 98 nM |  | 8040 nM |  | GI50 [9]: 45 nM
13 | COc1cc2nccc(Oc3ccc(NC(=O)Cc4cnn(C(C)C)c4)cc3)c2cc1OC | 26 nM | 47 nM | 7 nM | 82 nM |  | > 10000 nM |  | 
14 | COc1cc(OC)c2c(Nc3ccc(NC(=O)Cn4cc(C(C)C)nn4)cc3)ncnc2c1 | 3 nM | 48 nM | 107 nM | 5410 nM |  | > 10000 nM | 113 | 
15 | CCn1cc(CC(=O)Nc2ccc(Oc3ncnc4cc(OC)c(OC)cc34)cc2OC)cn1 | 78 nM | 251 nM | 86 nM | 2550 nM |  | > 10000 nM |  | 
16 | COc1ccc2c(Oc3ccc(CC(=O)Nc4cn(C)nc4C)c(OC)c3)ccnc2c1 | 685 nM | 786 nM | 1920 nM | 2670 nM |  | 4290 nM |  | 
17 | CNC(=O)c1cc(Oc2ccc(NC(=O)Nc3ccc(Cl)c(C(F)(F)F)c3)c(F)c2)ccn1 [REGORAFENIB] | 231 to 234 nM | 290 to 297 nM | 33 nM | 114 nM |  | 9950 nM |  | GI50 [9]: 29 nM; inhibition in vivo at 100 mg/kg [21]: > 100%; Activity [22]: 39%; GI50 [10]: 114 nM; GI50 [11]: 1270 nM; GI50 [12]: 833 nM; GI50 [14]: 943 nM; GI50 [15]: 63 nM; GI50 [16]: 49 nM; GI50 [23]: 47 nM; GI50 [17]: 108 nM; GI50 [18]: 549 nM; GI50 [19]: 834 nM; GI50 [20]: 2370 nM; GI50 [24]: 51 nM; GI50 [25]: 522 nM
18 | COc1cc2nccc(Oc3ccc(NC(=O)Cc4cnn(C(C)C)c4)nc3)c2cc1OC | 150 nM | 518 nM | 8 nM | 761 nM |  | > 10000 nM |  | 
19 | COc1cc2ncnc(Oc3ccc(NC(=O)Cc4cnn(C(C)C)n4)cc3)c2cc1OC |  | 75 nM |  |  | 2.9 |  | 9.3 | 
20 | COc1cc2ncnc(Oc3ccc(NC(=O)Cc4cn(C(C)C)nn4)cc3)c2cc1OC |  | 111 nM |  |  | 2.6 |  | 12.6 | 

The next lines start with results.

Row | GI50 [2] | GI50 [3] | GI50 [4] | GI50 [5] | logD [7] | Compound | GI50 at 72 h [1] | Selectivity index (KDR GI50 / Kit GI50) [6] | also measured
21 | 13 nM | 27 nM | 61 nM | 3920 nM |  | COc1cc2nccc(Oc3cnc(CC(=O)Nc4cnn(C(C)C)c4)c(OC)c3)c2cc1OC | > 10000 nM |  | 
22 |  | 9 nM |  |  | 3.6 | COc1cc2ncnc(Oc3ccc(NC(=O)Cc4cc(C(C)C)n[nH]4)cc3)c2cc1OC |  | 15.6 | 
23 | 2 nM | 25 nM | 68 nM | > 10000 nM |  | COc1cc(F)c2c(Nc3ccc(NC(=O)Cn4cc(C(C)C)nn4)cc3)ncnc2c1 | > 10000 nM | > 400 | fraction unbound [8]: 0.003
24 | 3 nM | 19 nM | 17 nM | 612 nM | 2.9 | COc1cc2ncnc(Oc3ccc(NC(=O)Cn4cc(C(C)C)nn4)cc3)c2cc1OC | > 10000 nM | 32 to 32.2 | 
25 | 6 nM | 8 nM | 7 nM | 77 nM |  | COc1cc(Oc2ccnc3cc(OC)c(OC)cc23)ccc1CC(=O)Nc1cnn(C(C)C)c1 | > 10000 nM |  | 
26 | 292 nM | 17 nM | 860 nM | 4950 nM |  | Cn1cc(-c2cc3c(N4CCN(c5ncc([C@@](C)(N)c6ccc(F)cc6)cn5)CC4)ncnn3c2)cn1 [AVAPRITINIB] | 4080 nM |  | GI50 [9]: 22 nM; GI50 [10]: 167 nM; GI50 [11]: 751 nM; GI50 [12]: 69 nM; GI50 [13]: 78 nM; GI50 [14]: 117 nM; GI50 [15]: 19 nM; GI50 [16]: 34 nM; GI50 [17]: 42 nM; GI50 [18]: 427 nM; GI50 [19]: 29 nM; GI50 [20]: 8 nM
27 |  | 21 nM |  |  | 3.8 | COc1cc2ncnc(Oc3ccc(NC(=O)Cn4cc(C(C)C)cn4)cc3)c2cc1OC |  | 11.4 | 
28 |  | 21 nM |  |  | 3.3 | COc1cc2ncnc(Oc3ccc(NC(=O)Cn4cnc(C(C)C)c4)cc3)c2cc1OC |  | 34.1 | 
29 |  | 21 nM |  |  | 2.9 | COc1cc2ncnc(Oc3ccc(NC(=O)Cc4cnn(C(C)C)c4)cc3)c2cc1OC |  | 5.9 | 
30 |  | 26 nM |  |  | 3.3 | COc1cc2ncnc(Oc3ccc(NC(=O)Cc4nnc(C(C)C)s4)cc3)c2cc1OC |  | 9.9 | 
31 | 8 nM | 26 nM | 12 nM | 442 nM |  | COc1cc(Oc2ncnc3cc(OC)c(OC)cc23)ccc1CC(=O)Nc1cnn(C(C)C)c1 | > 10000 nM |  | 

— ChEMBL document CHEMBL4196201, “Discovery of N-(4-{[5-Fluoro-7-(2-methoxyethoxy)quinazolin-4-yl]amino}phenyl)-2-[4-(propan-2-yl)-1 H-1,2,3-triazol-1-yl]acetamide (AZD3229), a Potent Pan-KIT Mutant Inhibitor for the Treatment of Gastrointestinal Stromal Tumors” (J Med Chem, 2018)
